Data on two compounds can be found in ChEMBL document CHEMBL4364291, “Benzylideneacetone Derivatives Inhibit Osteoclastogenesis and Activate Osteoblastogenesis Independently Based on Specific Structure-Activity Relationship” (J Med Chem, 2019).

The subject of series [1] is AGS. Description: Antiproliferative activity against human AGS cells after 24 hrs by MTT assay. The note with it: read-out: LD50 (the source's name). It counts as functional. On the technique in general: Formazan colour is commonly taken as a measure of viable cells.
Series [2] relates to BMDM. Description: Effect on NFkappaB expression in M-CSF induced C57BL/6 mouse bone marrow macrophages at 10 uM measured over 5 days by Western blot analysis. The series is classed as functional, cell-based. The gist of the method:
(§1)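 C57BL/6 BMM were proliferated with M-CSF alone without RANKL and treated at 0.5 or 10 μM. NF-κB expression was followed over time by Western blot.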
In general terms: In western blotting, separated proteins are transferred to a membrane and probed.

The test system of series [3] is B16-F10. The series is described as follows: Antiproliferative activity against mouse B16F10 cells after 24 hrs by MTT assay. The series is classed as functional. The note with it: B16-F10, 24 h, read-out: LD50 (the source's name). The gist of the method:
(§2)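 Cells were maintained in DMEM at 37 °C under 5% CO2. Growth and survival were estimated by MTT assay, and the value is reported as LD50.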

The test system of series [4] is MC3T3-E1. Description: Induction of osteoblast differentiation in ascorbic acid/beta-glycerophosphate-induced mouse MC3T3-E1 cells co-cultured with C57BL/6 mouse bone marrow macrophages at 10 uM measured on day 6 by TRAP staining-based inverted microscopic analysis. The series is classed as functional, cell-based.
Series [5] has as its system BMDM. Description: Suppression of NFATc1 expression in M-CSF induced C57BL/6 mouse bone marrow macrophages at 10 uM measured over 5 days by Western blot analysis. The series is classed as functional, cell-based. The gist of the method:
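C57BL/6 BMM were kept proliferating with M-CSF in the absence of RANKL and treated with compound (0.5 or 10 μM). NFATc1 expression was followed over the culture period by Western blot.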

Series [6] deals with MC3T3-E1. Description: Induction of osteoblast differentiation in ascorbic acid/beta-glycerophosphate-induced mouse MC3T3-E1 cells co-cultured with C57BL/6 mouse bone marrow macrophages assessed as increase in osteocalcin expression at 10 uM measured on day 14 by Western blot analysis. The series is classed as functional, cell-based. The gist of the method:
(§3)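 MC3T3-E1 and C57BL/6 BMM cocultures were given osteoblast plus osteoclast differentiation factors, with or without 10 μM compound, for 21 d. The negative control had M-CSF only. Osteocalcin in culture medium was quantified by Western blot at 7, 14 and 21 d.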

Series [7] in a line: Inhibition of M-CSF/RANKL-induced osteoclast differentiation in C57BL/6 mouse bone marrow macrophage assessed as reduction in bone resorption at 7.8 uM treated for 3 days starting from 6 days post M-CSF/RANKL-stimulation by europium-conjugated collagen based time-resolved fluorescence assay relative to control. It counts as functional, BMDM. Further details: scale not given: the % may be the effect or the level left. The essentials: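 Mature multinucleated osteoclasts differentiated from C57BL/6 BMM were exposed to compound for 3 d in a bone resorption assay. Resorption was compared with untreated mature osteoclasts.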

The subject of series [8] is BMDM. Description: Inhibition of RANKL-induced osteoclastogenesis in C57BL/6 mouse bone marrow macrophages assessed as effect on NFkappaB expression at 10 uM measured over 5 days by Western blot analysis. The series is classed as functional, cell-based. The essentials:
(§4)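 C57BL/6 BMM were grown with M-CSF plus RANKL over the course of osteoclastogenesis, treated at 0.5 or 10 μM. NF-κB and NFATc1 were followed by Western blot. The negative control was M-CSF only.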

In series [9] the test system is BMDM. The series is described as follows: Inhibition of M-CSF/RANKL-induced osteoclast differentiation in C57BL/6 mouse bone marrow macrophages co-cultured with mouse MC3T3-E1 at 10 uM measured on day 14. It counts as functional, cell-based.
For series [10], the system named is MC3T3-E1. Description: Induction of osteoblast differentiation in ascorbic acid/beta-glycerophosphate-induced mouse MC3T3-E1 cells co-cultured with C57BL/6 mouse bone marrow macrophages assessed as increase in osteocalcin expression at 10 uM measured on day 21 by Western blot analysis. The series is classed as functional, cell-based. The essentials: as §3
Series [11] deals with BMDM. Description: Inhibition of M-CSF/RANKL-induced osteoclast differentiation in C57BL/6 mouse bone marrow macrophages co-cultured with mouse MC3T3-E1 cells assessed as reduction in multinucleated TRAP+ cells measured on day 6 by TRAP staining-based inverted microscopic analysis. It counts as functional, cell-based. The essentials:
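C57BL/6 BMM were cocultured with MC3T3-E1 preosteoblasts in osteoclast and osteoblast differentiation factors. The negative control had M-CSF only. Compound was added at a final 10 μM. TRAP staining and inverted-microscope inspection were done on day 6.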

Series [12] is described as follows: Cytotoxicity against human HaCaT cells after 24 hrs by MTT assay. The note with it: read-out: LD50. The series is classed as cell-based. The gist of the method: as §2
The subject of series [13] is MC3T3-E1. The series is described as follows: Induction of osteoblast differentiation in mouse MC3T3-E1 cells co-cultured with C57BL/6 mouse bone marrow macrophages assessed as activation of ALP production at 10 uM measured on day 7 relative to control. It counts as functional. The gist of the method: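 MC3T3-E1 cells were cocultured with C57BL/6 BMM in differentiation factors for both cell types, with 10 μM compound, and grown for 21 d. ALP production was measured at 7, 14 and 21 d after coculture induction, relative to untreated cells.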

A short description of series [14]: Cytotoxicity against human ASC cells after 24 hrs by MTT assay. The series is classed as cell-based. The settings on record: read-out: LD50. The gist of the method: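 Human adipose-derived mesenchymal stem cells were grown in CB-ADMSC-GM medium at 37 °C under 5% CO2. Cell growth and survival were measured by MTT assay and reported as LD50.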
For series [15], the system named is BMDM. The series is described as follows: Inhibition of RANKL-induced osteoclastogenesis in C57BL/6 mouse bone marrow macrophages assessed as reduction in NFATc1 expression at 0.5 uM measured over 5 days by Western blot analysis. The series is classed as functional, cell-based. The gist of the method:
as §4

Series [16] concerns Mus musculus. Description: Antiosteoporotic activity in ddY mouse model of OVX-induced osteoporosis assessed as increase in new bone volume in femur bone at 1 mg/kg, po administered once daily via gavage for 4 weeks by microcomputed tomographic analysis. It counts as functional, organism-based. The gist of the method: (§5)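 Female ddY mice were ovariectomized. Oral gavage began 1 week after surgery and ran once daily for 28 d. Vehicle was 300 μL PBS containing 0.5% (v/v) DMSO, also given to sham and OVX controls. Mice were then euthanized and femur and tibia fixed for CT imaging. Values are mean ± SD of four mice.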

A short description of series [17]: Toxicity in ddY mouse model of OVX-induced osteoporosis assessed as increase in body weight at 1 mg/kg, po administered once daily via gavage for 4 weeks measured 5 weeks post OVX-challenge. It counts as organism-based. The settings on record: in vivo, 840 h. The essentials:
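Dosing of ddY mice began one week after ovariectomy: compound in 300 μL of 0.5% (v/v) DMSO-containing PBS by gavage once daily for 28 d. OVX and sham controls received vehicle. Body weight was compared with sham control 5 weeks after OVX.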

In series [18] the test system is Mus musculus. The series is described as follows: Antiosteoporotic activity in ddY mouse model of OVX-induced osteoporosis assessed as increase in trabecular number in femur bone at 1 mg/kg, po administered once daily via gavage for 4 weeks by microcomputed tomographic analysis. The series is classed as functional, organism-based. The essentials:
as §5

Series [19] relates to Mus musculus. Description: Antiosteoporotic activity in ddY mouse model of OVX-induced osteoporosis assessed as increase in femur bone mineral density at 1 mg/kg, po administered once daily via gavage for 4 weeks by microcomputed tomographic analysis. The series is classed as functional, organism-based. The gist of the method:
as §5

For series [20], the system named is Mus musculus. Description: Antiosteoporotic activity in ddY mouse model of OVX-induced osteoporosis assessed as reduction in trabecular separation in femur bone at 1 mg/kg, po administered once daily via gavage for 4 weeks by microcomputed tomographic analysis. It counts as functional, organism-based. The essentials: as §5
Series [21] concerns BMDM. Description: Effect on NFkappaB expression in M-CSF induced C57BL/6 mouse bone marrow macrophages at 0.5 uM measured over 5 days by Western blot analysis. It counts as functional, cell-based. The essentials: as §1

Active and inactive are the calls of the source. No cut-off for these calls is given here. Bounds are passed on as bounds.

Consider `CC(=O)/C=C/c1ccc(O)c(O)c1`, for which the CC50 in [1] came to 0.06 mM; in series [3] it was 0.065 mM. For the same compound, the outcome in [2] was inactive. The result in series [4], in series [5], in series [6] and in series [10] was Active. Besides, the Activity entry in [7] is recorded as “<=59%”; in series [13] it was 100%. Besides, in series [8], the inhibition result was “inactive”. Further, in [9], the inhibition result was “Active”. Besides, the inhibition entry in series [11] was “Dose-dependent effect”. The CC50 at 24 h came to 3.5 mM in [12] and 2.8 mM in series [14].
Take `COc1ccc(/C=C/C(C)=O)cc1O`: the inhibition entry in [15] is “Active”. For the same compound, the outcome in series [16], in series [18], in [19] and in [20] was Active. Besides, the Activity entry in series [17] was “Toxic”. The result in [21] was inactive.
